Results published in the EternaBench riboswitch data.

How the values were obtained:
MS2 coat protein [1] = test: apparent Kd, MS2 coat protein; higher = weaker binding; RNA-MaP array; tryptophan 2.4 mM where present
Outline: (§1)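 Designs on Illumina sequencing-chip clusters, transcribed by stalled E. coli RNA polymerase, were exposed to SNAP-549-labelled MS2 coat protein in doubling steps from 0.7 or 1.5 nM up to 3 µM, without and then with constant ligand. The buffer held 100 mM Tris-HCl pH 7.5, 80 mM KCl, 4 mM MgCl2, BSA, DTT, yeast tRNA and Tween-20. Apparent Kd values are medians of filtered per-cluster binding-curve fits to green signal normalised to red-channel RNA signal and control-cluster median Fmax.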

MS2 coat protein [2] = test: apparent Kd, MS2 coat protein; higher = weaker binding; RNA-MaP array; theophylline 2 mM where present
Outline: as §1

[3] = designed as: ON switch for tryptophan, no ligand
[4] = ligand present: tryptophan, designed as: ON switch for tryptophan
[5] = designed as: OFF switch for tryptophan, no ligand
[6] = ligand present: tryptophan, designed as: OFF switch for tryptophan
[7] = designed as: OFF switch for theophylline, no ligand
[8] = ligand present: theophylline, designed as: OFF switch for theophylline
[9] = designed as: ON switch for theophylline, no ligand
[10] = ligand present: theophylline, designed as: ON switch for theophylline

Sequence	apparent Kd (MS2 coat protein [1]; [3])	apparent Kd (MS2 coat protein [1]; [4])	apparent Kd (MS2 coat protein [2]; [7])	apparent Kd (MS2 coat protein [2]; [8])	also measured
CUAUAUGGAAACAUAUAGAAGCGAAAGCAACGAGGACCGGUACGGCCGCCACUCGAAGAGUGGUGGACAUGAGGAUCACCCAUGU	63.3 nM	52.8 nM			
AGAAUAUAGUCGGCCGCCACUCUACAAACAUGAGGAUCACCCAUGUUCACAUAGUGGAAACACAUGAGGACCGGGACAUAGGCAU	15.6 nM	14.2 nM			
AUUCAUGGAAACAUGACAUACAUUACCGGUCGAGGACCGGUACGGCCGCCACUCGGUUGGUGGCACAUGAGGAUCACCCAUGUUA	26.8 nM	26.7 nM			
GGGAGGGAGGCGGCCGCCACUGAUUUUCAUAUAUAUAUAACAUGAGGAUCACCCAUGUAGAUAUACAGGACCGGGCCUUUUUUUU	20.4 nM	19.5 nM			
UUCUUUAAGUCGGCCGCCACUGAAACAUGAGGAUCACCCAUGUAAAUUUGGGAGUAGGUAUAUUACAGGACCGGGACUAUAGUAA					apparent Kd (MS2 coat protein [1]; [5]): 29.9 nM; apparent Kd (MS2 coat protein [1]; [6]): 54.8 nM
GGUUACUCUACGGCCGCCACUGAACAUGAGGAUCACCCAUGUAAUGUUCAGACGUCUUUAGACGACAGGACCGGGUAGUGUAACC	178 nM	151 nM			
UGAUACCAGUCGGCCGCCACUACAUGAGGAUCACCCAUGUAUGGGUCAAUGCUAGAUACUAGCAGUAGGACCGGGACUGGUAUCU					apparent Kd (MS2 coat protein [1]; [5]): 11.4 nM; apparent Kd (MS2 coat protein [1]; [6]): 36.1 nM
GCGACCCUGAGAUCCUGCGUAACGUGAACACGAGGACCGGUACGGCCGCCACUCGAGAGAACAUGAGGAUCACCCAUGUCUGAGC					apparent Kd (MS2 coat protein [1]; [5]): 20.4 nM; apparent Kd (MS2 coat protein [1]; [6]): 22.2 nM
AAUAAACAUGAGGAUCACCCAUGUUGUUGACGAGGACCGGUACGGCCGCCACUCGACAUGAGGAUCACCCAUGUUGUCACAUGAG	180 nM	151 nM			
CAAUAAGUACCGGUCCUCAGAUCCUCAUGACGAGGACCGGUACGGCCGCCACUCGAAACAUGAGGAUCACCCAUGUAAUAAUAAC					apparent Kd (MS2 coat protein [1]; [5]): 40.9 nM; apparent Kd (MS2 coat protein [1]; [6]): 30.5 nM
GGAUGGAACUCGGCCGCCACUGGUGAUCCUAAUGUACAUGAGGAUCACCCAUGUACAUGAGAAGAUAGGACCGGGAGAUAACAUG	27.7 nM	19.8 nM			
ACCGCGGUAUCGGCCGCCACUUGUGGGUUAAAUCUGGUACAUGAGGAUCACCCAUGUGUCUCCUCGAGGACCGGGAUAGCGUGAC	158 nM	23.9 nM			
UGUCGGCGUAAGUUGGCAUGUCUUGCUGGUCGAGGACCGGUACGGCCGCCACUCGAUCCUUCGCACAUGAGGAUCACCCAUGUUG	18.3 nM	17.1 nM			
CUAUAAAUAGCGGCCGCCACUUACUCAUGAGGUAACAACAUGAGGAUCACCCAUGUUUGAGGAUCAAGGACCGGGCUAUUUAUAG	29.8 nM	17.6 nM			
UCGGACAUGAGGAUCACCCAUGUAAAUCCUCGAGGACCGGUACGGCCGCCACUCGAACGAGUGGCACGCGAGUGCGCACUCGCGU	30.9 nM	27.7 nM			
GAUACUAUGAAAGUAGUAUCUACGUGUUGACGAGGACCGGUACGGCCGCCACUCGACAUGAGGAUCACCCAUGUAUAGAAUAUGU	20.6 nM	14.8 nM			
UUAUGCAGGUCGGCCGCCACUACACACAUGAGGAUCACCCAUGUAGUUACUGGGUGAAGUGGCAGUAGGACCGGGACCUGCAUAU	371 nM	227 nM			
AUGGAGACCUCGGCCGCCACUCUCCAUGAGGAUCUCCCAUGUAACAUGAGGAUCACCCAUGUGCUGAGGACCGGGAGGUCCUGAA	10.6 nM	12 nM			
AACAUGAGGAUCACCCAUGUCCUCAUGAUUCGAGGACCGGUACGGCCGCCACUCGGUCCUCGCGAGGAGGAGUCAAAGACUCCAA	178 nM	393 nM			
UAACAUGAGGAUCACCCAUGUAUACUAAGUCGAGGACCGGUACGGCCGCCACUCGAACUUCAAGAAUAGGCGGUAAAUGUAAGUA					apparent Kd (MS2 coat protein [1]; [5]): 11.5 nM; apparent Kd (MS2 coat protein [1]; [6]): 13.3 nM
CGCGGUUGAGAUGGGCCUUUGAUAAGUCUGCGAGGACCGGUACGGCCGCCACUCGAGGACAUGAGGAUCACCCAUGUACUUCGCG					apparent Kd (MS2 coat protein [1]; [5]): 47.3 nM; apparent Kd (MS2 coat protein [1]; [6]): 17.8 nM
UUACAUGAGGAUCACCCAUGUUUACUAUGUCGAGGACCGGUACGGCCGCCACUCGUAUUUGAUGAUUUAGGUGCCACAAGUUAUU					apparent Kd (MS2 coat protein [1]; [5]): 21.2 nM; apparent Kd (MS2 coat protein [1]; [6]): 20.5 nM
AAUAAUAUCCUCAUGUGAGUCGUACCAUAACGAGGACCGGUACGGCCGCCACUCGAACAUGAGGAUCACCCAUGUAGGUAUGAUA	85.9 nM	200 nM			
ACAUGAGGAUCACCCAUGUUUGAUGUUCCUCGAGGACCGGUACGGCCGCCACUCGAACGAGUGGCGCGCGAGUGCGCACUCGCGC	12.2 nM	12.5 nM			
AAAUGUACGUCGGCCGCCACUGCGCUGAAGACAGUCACAUGAGGAUCACCCAUGUACGACAAGGGUAGGACCGGGAUGUGAGGGU	91.4 nM	44.7 nM			
GAUAUGGAAACAUGUCAGAUCCUUACCGGUCGAGGACCGGUACGGCCGCCACUCGAAAACGAGGAACAUGAGGAUCACCCAUGUA					apparent Kd (MS2 coat protein [1]; [5]): 49.7 nM; apparent Kd (MS2 coat protein [1]; [6]): 87.5 nM

Sequence	apparent Kd (MS2 coat protein [1]; [3])	apparent Kd (MS2 coat protein [1]; [4])	apparent Kd (MS2 coat protein [2]; [7])	apparent Kd (MS2 coat protein [2]; [8])	also measured
UAAUAAGUACCGGUUCUCAGAUCCUCAUGUCGAGGACCGGUACGGCCGCCACUCGAAACAUGAGGAUCACCCAUGUAAUAAUAAU					apparent Kd (MS2 coat protein [1]; [5]): 36.2 nM; apparent Kd (MS2 coat protein [1]; [6]): 31.7 nM
AUGCAUAGCACGGCCGCCACUCCAUGUAAACAUGAGGAUCACCCAUGUAAUUUGGAUGUUUUAUAGAGGACCGGGUGAAAUGCAA					apparent Kd (MS2 coat protein [1]; [5]): 8.88 nM; apparent Kd (MS2 coat protein [1]; [6]): 15.1 nM
GACCCAUGAGUUGUAAAAGCUCAUGGGUCGCGAGGACCGGUACGGCCGCCACUCGGCUGUACAUGAGGAUCACCCAUGUCAGGGU	134 nM	761 nM			
UCGCAUUGCUGCGAUACCAGACAUGAGGAUCACCCAUGUACCAAGGUACGAAAAUAACAUGUCCCUUGGCAGCGCAGCAAUGCGU			12.8 nM	322 nM	
GAUGAACUAUUUGAUACCAGACUACAUGAGGAUCACCCAUGUGUGUUUAUACUUCAGUCAGUCCCUUGGCAGCAAAUAGUUUAUC			147 nM	306 nM	
GUUAUGGACCUGGAUACCAGCUGGUACAAGGGCGGUCUACAUGAGGAUCACCCAUGUGUCAGCCCUUGGCAGCCAGCAACCGGCA			9.28 nM	11.8 nM	
UCGCAUUGCUCAGAUACCAGACAUGAGGAUCACCCAUGUACCAAGGUAACCGAAAGGCAUGUCCCUUGGCAGCUGAGCAAUGCGU			12.1 nM	225 nM	
CAUGUUGUUGAAGAUACCAGAUUCUGAACGUUCACAUGAGGAUCACCCAUGUAAGUCCGAGUCCCUUGGCAGCUUAUACAGGUGG					apparent Kd (MS2 coat protein [2]; [9]): 53 nM; apparent Kd (MS2 coat protein [2]; [10]): 14.7 nM
UGUAACAUGAGGAUCACCCAUGUGCACGAUACCAGCUUCGAAAGAGGCCCUUGGCAGCGUAUGCGUAAGCUGUAUAAUAUAUAUC					apparent Kd (MS2 coat protein [2]; [9]): 11.4 nM; apparent Kd (MS2 coat protein [2]; [10]): 13.6 nM
AACAGGGCUCGCACGAAGCCCUAAGGUGAUACCAGCACAUGUAAGUGCCCUUGGCAGCACGGUACAUGAGGAUCACCCAUGUAGA					apparent Kd (MS2 coat protein [2]; [9]): 64.3 nM; apparent Kd (MS2 coat protein [2]; [10]): 255 nM
UAAAACAUGAGGAUCACCCAUGUAUUUGAUACCAGAGUGAUGAUCCUCCCUUGGCAGCAAAUAACGCAUUGAUUACAAUGCGAAA					apparent Kd (MS2 coat protein [2]; [9]): 42.8 nM; apparent Kd (MS2 coat protein [2]; [10]): 143 nM
ACGACGCAUAGUGAUACCAGUACAACAUGAGGAUCACCCAUGUCACAUAUGUUGUAAUAGUGCCCUUGGCAGCACUAUGCGUCAG					apparent Kd (MS2 coat protein [2]; [9]): 155 nM; apparent Kd (MS2 coat protein [2]; [10]): 17.6 nM
UUUUUUAUCAUGGCGUAUCGGAAAACCGAUACCAGUACAGAAAUGUACCCUUGGCAGCGGCGUUUUACAUGAGGAUCACCCAUGU			14.5 nM	69.2 nM	
ACGACGCAUACAGAUACCAGUAGCCGAGAAACAUGAGGAUCACCCAUGUCGAGCGACAACUGCCCUUGGCAGCUGUAUGCGUCAG					apparent Kd (MS2 coat protein [2]; [9]): 8.49 nM; apparent Kd (MS2 coat protein [2]; [10]): 8.34 nM
UCCACAUGAGGAUCACCCAUGUAAUCAGAUACCAGUGACGAAAGUCACCCUUGGCAGCUGAUUACUUUAGUUCGAGGGUGUUUGA			102 nM	202 nM	
AAGAAGUUUUGAUUUUUAUGAAGUAGUGAUACCAGUCAAGAAAGAGACCCUUGGCAGCGCAACAUGAGGAUCACCCAUGUAAGAA			25.4 nM	27.2 nM	
UGGUACAUGAGGAUCACCCAUGUUCCAGAUACCAGACUCCCGGUGGUCCCUUGGCAGCUGGUGGUACAUGAGGAUCACCCAUGUG			30.4 nM	49.9 nM	
UCGCUCGCAGAAAUGCGAGCGAGUUGCGAUACCAGCCCGGAAACGGGCCCUUGGCAGCGCACAUGAGGAUCACCCAUGUCAUGUU			17.4 nM	23.8 nM	
AAUAAGCAGCUGCAAGGUGAUCCUGCAGAUACCAGCUAGGAAACUAGCCCUUGGCAGCUGCAACAUGAGGAUCACCCAUGUAAUA			34.8 nM	85.3 nM	
ACAUGAACAUGAGGAUCACCCAUGUAUGAUACCAGAAAAGAAGAGUUCCCUUGGCAGCGUACAACACAUGAGGAUCACCCAUGUG					apparent Kd (MS2 coat protein [2]; [9]): 24.1 nM; apparent Kd (MS2 coat protein [2]; [10]): 24.3 nM
UACAUGAGGAUCACCCAUGUAUAGAGGGAUACCAGUGUCAGUGAGCACCCUUGGCAGCCCGCGAACAAUGGGUGCGCUAAAUAGU			30.4 nM	56.9 nM	
AUGUCAUUGGUGCAGCUGUUAAAUGGCGAUACCAGCGUGGAAACACGCCCUUGGCAGCGCCAAAACAUGAGGAUCACCCAUGUUA			28 nM	83 nM	
CAAUAAGUAACUGAUACCAGUGUACUGACAUGAGGAUCACCCAUGUUGGGUUUUGUUGUACACCCUUGGCAGCAGAAUCUUAUUG			60.3 nM	80.7 nM	
GUCAGUAGAACAGAUACCAGUCAAAAGCUGUGAUCUCAUAACAUGAGGAUCACCCAUGUUGACCCUUGGCAGCUGUGGGCGAGGG			19.6 nM	64.6 nM	
CGGUUUGUGAUGGAUACCAGCAGAGAGAAUGUUUAUCCUGACAUGAGGAUCACCCAUGUGUGCCCUUGGCAGCUGUUGUGGGCUG			60 nM	69 nM	
AGCGCAGGUCCUGAUACCAGUGACAUGAGGAUCACCCAUGUCCGAUGGGCCUGCCUCUGACACCCUUGGCAGCAGGGCUUGUGCU			23.7 nM	29.8 nM	
